# Only some compounds are listed: those with a hit (about 2% of all), similar ones and a draw of the others.
# M1 antag = human M1 muscarinic receptor antagonists, primary screen, CHO-K1 cells, Fluo-8 calcium fluorescence, 1536-well; AID 588852, 2011; actives 1.3% (n = 360,000); inhibition, % at 3 µM; CHO-K1 hM1, ACh EC80 antagonist; Muscarinic acetylcholine receptor M1 (Homo sapiens), P11229;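 active = percent inhibition above its own plate's cutoff, namely the mean of that plate's compound wells plus 3 SD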;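 note: peak over basal fluorescence ratio during 140 s after agonist addition; 0% = ACh EC80 plus DMSO and 100% = DMSO alone without agonist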
# Target sequence (P11229 whole entry, looked up): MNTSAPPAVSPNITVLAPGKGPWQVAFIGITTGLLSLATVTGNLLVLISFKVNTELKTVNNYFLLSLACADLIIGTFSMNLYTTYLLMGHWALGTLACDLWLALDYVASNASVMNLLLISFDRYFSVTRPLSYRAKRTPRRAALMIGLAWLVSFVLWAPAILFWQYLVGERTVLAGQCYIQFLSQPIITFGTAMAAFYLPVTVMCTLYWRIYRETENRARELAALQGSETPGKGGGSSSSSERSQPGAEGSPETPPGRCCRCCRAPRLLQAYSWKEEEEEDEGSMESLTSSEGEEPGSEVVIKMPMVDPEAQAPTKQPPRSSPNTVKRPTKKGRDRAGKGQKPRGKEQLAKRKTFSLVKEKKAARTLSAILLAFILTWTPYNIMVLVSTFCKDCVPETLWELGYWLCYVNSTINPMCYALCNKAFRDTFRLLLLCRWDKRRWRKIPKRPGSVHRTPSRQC
# M5 ag = human M5 muscarinic receptor agonists, primary screen, CHO-K1 cells, Fluo-8 calcium fluorescence. Muscarinic acetylcholine receptor M5 (Homo sapiens), P08912. CHO-K1 hM5 cells; 0% DMSO wells, 100% maximal acetylcholine response. activation, % at 3 µM. actives 0.19% (n = 360,000). AID 624037, 2012;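 active = activation above the run's mean over test compounds plus 3 SD, cut at about 23% in these data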;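 note: signal is peak over basal fluorescence ratio across the kinetic read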
# M1 PAM = human M1 muscarinic receptor positive allosteric modulators, primary screen, CHO-K1 cells, Fluo-8 calcium fluorescence, 1536-well; Muscarinic acetylcholine receptor M1 (Homo sapiens), P11229; CHO-K1 hM1, ACh EC20; 0% = ACh EC20, 100% = maximal ACh; activation, % at 3 µM; actives 0.088% (n = 360,000); AID 588819, 2011; in the data active = activation above about 19%, passing the limit was not always enough
# CHRM5 PAM = human M5 muscarinic receptor positive allosteric modulators, primary screen, CHO-K1 cells, Fluo-8 calcium fluorescence | activation, % at 3 µM | CHO-K1 hM5, ACh EC20 PAM; 0% = ACh EC20, 100% = ACh EC100 | Muscarinic acetylcholine receptor M5 (Homo sapiens), P08912 | actives 0.3% (n = 360,000);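 active = activation above the run cutoff, the mean activation of all test compounds plus 3 SD, cut at about 18% in these data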
#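 System: CHO-K1 hM5 cells. Reagent: acetylcholine, EC20 level. Compound dosing: single dose, 3 µM nominal final test concentration. Timing: Post-acetylcholine fluorescence recording 140 s. Detection: Fluo-8 calcium fluorescence. Read-out: % activation, ACh-normalized. Benchmarks: ACh EC20 and EC100 wells. Repeats: singlicate, one well per test compound.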
# CHRM1 agonist = human M1 muscarinic receptor agonists, primary screen, Fluo-8 calcium fluorescence, CHO-K1 cells, HTS; CHO-K1 hM1, agonist mode; 0% DMSO, 100% acetylcholine EC100; AID 588814, 2011; actives 0.33% (n = 360,000); activation, % at 3 µM;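 active = activation above the run's mean compound activation plus 3 SD, cut at about 16% in these data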;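 note: peak over basal fluorescence ratio within a 140 s kinetic read after compound addition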
# CHRM5 antagonist = human M5 muscarinic receptor antagonists, primary screen, CHO cells, Fluo-8 calcium fluorescence | Muscarinic acetylcholine receptor M5 (Homo sapiens), P08912 | CHO-hM5 cells, ACh EC80 | inhibition, % at 3 µM | actives 0.59% (n = 360,000) | AID 624040, 2012;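 active = inhibition above a per-plate cutoff, the mean of that plate's test compounds plus 3 SD, cut at about 27% in these data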;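 note: 0% = acetylcholine EC80 with DMSO and 100% = DMSO without agonist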
# Active calls of the source: *; / = no result shown.
SMILES,M1 antag,M5 ag,M1 PAM,CHRM5 PAM,CHRM1 agonist,CHRM5 antagonist
O=C1Nc2ccccc2C(=O)N2[C@H](c3cccc(Br)c3)[C@@H]3C(=O)N(Cc4ccccc4)C(=O)[C@@H]3[C@H]12,-7,3,13,5,8,0
O=C(Nc1ccccc1O)c1ccc2c(c1)C(=O)N(c1ccccc1)C2=O,-7,2,14,0,-2,6
Cc1ccc(S(=O)(=O)N2CCC(C(=O)N3Cc4ccccc4C3)CC2)cc1,-24,-5,4,19*,-2,-10
CN(Cc1ccccc1)C(=O)c1ccc(NC(=O)Cc2ccc([N+](=O)[O-])cc2)cc1,11,26*,1,14,4,2
O=C(NCCc1ccc(F)cc1)C(=O)NCC1CCCN1S(=O)(=O)c1ccccc1 (centres undefined),27*,2,-7,-6,2,-4
CCOC(=O)Cc1csc(NC(=O)c2cccnc2)n1,-1,3,2,-2,-3,-1
Cc1ccc(OC(=O)N(C)C[C@H]2OCc3cn(nn3)CCCC(=O)N([C@H](C)CO)C[C@@H]2C)cc1,-10,1,6,-1,-3,0
COC(=O)c1cc(Sc2cccc(Cl)c2Cl)ccn1,-4,0,8,21*,-2,5
CC(=O)Nc1cccc(NC(=O)NC2CC(=O)N(c3ccc4c(c3)OCCO4)C2)c1 (centres undefined),-11,1,6,-4,0,1
COc1ccc(CNC(=O)C(C)OC(=O)c2cccc(N(C)C)c2)cc1 (centres undefined),2,-1,-1,-7,-3,9
O=c1c2cnn(-c3ccc(F)cc3)c2ncn1Cc1cccnc1,0,2,3,29*,-2,-2
CSc1nc(=O)[nH]nc1Sc1ccccc1,-9,3,7,-3,-3,6
CC(C)OC(=O)c1sc2nc(-c3ccccc3)ccc2c1N,14,-3,-9,-6,-4,-1
CCCn1ncc(CN2CCCC(C(=O)c3cccc(OC(C)C)c3)C2)c1C (centres undefined),99*,-19,-25,-25,-7,15
O=C(NCc1ccc(F)c(F)c1)c1cccc2c(-c3cccnc3)coc12,22,6,-16,-13,1,13
COc1ccc(CC(=O)NCc2nnc(SCC(=O)c3ccc(OC)cc3)n2C)cc1,2,-3,1,0,-8,10
O=S(=O)(c1ccc2c(c1)OCCO2)N1CCC(n2nnc3cc(C(F)(F)F)ccc32)CC1,31*,-9,-10,-43,1,11
O=C1CCN2C=Nc3cccc4ccc1c2c34,-13,9,-3,-3,25*,10
CCc1ccccc1OCCCN1CCCC1,-13,-26,0,-17,-10,17
c1ccc(COc2ccc(OCCCCN3CCCCC3)cc2)cc1,35*,-11,-26,-25,-3,4
CCNC(=S)N1CCN(c2ccc([N+](=O)[O-])cc2)CC1,-24,2,6,-4,1,-1
CCCCOc1ccccc1C(=O)NNC(=S)NC(=O)c1ccccc1[N+](=O)[O-],-7,9,-2,-8,19*,21
COc1ccc(N2CCN(CCCn3cnc4c(OC)ncnc43)CC2)cc1,-9,-2,3,-1,-9,5

# Screens: PubChem, The Scripps Research Institute Molecular Screening Center
